Measurements as given in ChEMBL document CHEMBL4270517, “New 6- and 7-heterocyclyl-1H-indole derivatives as potent tubulin assembly and cancer cell growth inhibitors” (Eur J Med Chem, 2018).
Calls of active or inactive are those of the source. The calls are words filed in the database; no cut-off is given here.

Legend:
Tubulin = test: Inhibition of tubulin polymerization (unknown origin) preincubated for 15 mins followed by GTP addition measured for 20 mins by spectrophotometric method; assay type: protein-complex assay, Homo sapiens
Method in brief: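 Purified tubulin at 10 µM in 0.8 M monosodium glutamate pH 6.6 with 4% DMSO and varying compound; preincubated 15 min at 30 °C, chilled on ice, GTP to 0.4 mM added, turbidity at 350 nm followed 20 min at 30 °C. Extent of assembly measured; IC50 derived.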

HeLa = test: Induction of cell death in human HeLa cells at 20 nM after 24 hrs by annexin V-FITC staining based flow cytometry
Tubulin (Homo sapiens) [1] = molecular target: T1, Tubulin (Homo sapiens) (UniProt P68371+Q9H4B7+P0DPH7+P68366+Q13509+Q71U36+P04350+Q3ZCM7+P07437+P68363+Q9BQE3+Q6PEY2+Q13885+Q9BVA1+Q9BUF5); test: Inhibition of [3H]colchicine binding to tubulin (unknown origin) at 5 uM after 10 mins relative to control; assay type: protein-complex assay
NCI/ADR-RES = test: Growth inhibition of human NCI/ADR-RES cells after 96 hrs by trypan blue exclusion assay; assay type: functional, cell-based
OVCAR-8 = test: Growth inhibition of human OVCAR8 cells after 96 hrs by trypan blue exclusion assay; assay type: functional, cell-based; settings: OVCAR-8, 96 h
MCF7 = test: Growth inhibition of human MCF7 cells after 96 hrs by trypan blue exclusion assay; assay type: functional, cell-based; settings: MCF7, 96 h
HepG2 = test: Growth inhibition of human HepG2 cells after 48 hrs by MTT assay; assay type: functional, cell-based; settings: HepG2, 48 h
Tubulin (Homo sapiens) [2] = molecular target: T1, Tubulin (Homo sapiens); test: Inhibition of tubulin polymerization in human HeLa cells assessed as formation of sparse tubulin foci at >= 50 nM by DAPI staining based immunofluorescence analysis; assay type: cell-based
Method in brief: (§1)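 HeLa cells on poly-L-lysine coverslips treated 24 h with 20–100 nM compound, fixed in methanol 6 min, immunostained for α-tubulin (FITC secondary), DNA counterstained with DAPI; spindle and microtubule morphology of mitotic cells examined by epifluorescence microscopy with 100× oil objective.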

Tubulin (Homo sapiens) [3] = molecular target: T1, Tubulin (Homo sapiens); test: Inhibition of tubulin polymerization in human HeLa cells assessed as fragmented or multipolar spindles formation at 20 nM by DAPI staining based immunofluorescence analysis; assay type: cell-based; method in brief: as §1
Tubulin (Homo sapiens) [4] = molecular target: T1, Tubulin (Homo sapiens); test: Inhibition of tubulin polymerization in human HeLa cells assessed as microtubule asters formation at 100 nM by DAPI staining based immunofluorescence analysis; assay type: cell-based; method in brief: as §1
Tubulin (Homo sapiens) [5] = molecular target: T1, Tubulin (Homo sapiens); test: Inhibition of tubulin polymerization in human HeLa cells assessed as fragmented or multipolar spindles formation at 20 to 50 nM by DAPI staining based immunofluorescence analysis; assay type: cell-based; method in brief: as §1

## COc1cc(C(=O)c2c[nH]c3c(-c4ccsc4)cccc23)cc(OC)c1OC
Tubulin
  IC50: 6.2 µM

## CC[C@]1(O)C[C@@H]2CN(CCc3c([nH]c4ccccc34)[C@@](C(=O)OC)(c3cc4c(cc3OC)N(C)[C@H]3[C@@](O)(C(=O)OC)[C@H](OC(C)=O)[C@]5(CC)C=CCN6CC[C@]43[C@@H]65)C2)C1
HeLa
  Activity: Active

## COc1cc(C(=O)c2c[nH]c3c(-c4cccs4)cccc23)cc(OC)c1OC
Tubulin (Homo sapiens) [1]
  inhibition: 48%
Tubulin
  IC50: 2.6 µM

## COc1cc(Sc2c[nH]c3cc(-c4cccs4)ccc23)cc(OC)c1OC
Tubulin (Homo sapiens) [1]
  inhibition: 95%
Tubulin
  IC50: 0.47 µM

## COc1cc(C(=O)c2c[nH]c3c(-c4ccco4)cccc23)cc(OC)c1OC
Tubulin (Homo sapiens) [1]
  inhibition: 70%

## COc1cc(Sc2c[nH]c3c(-c4ccoc4)cccc23)cc(OC)c1OC
Tubulin (Homo sapiens) [1]
  inhibition: 86%
Tubulin
  IC50: 1.3 µM

## COc1cc(Sc2c[nH]c3ccc(-c4ccco4)cc23)cc(OC)c1OC
Tubulin (Homo sapiens) [1]
  inhibition: 81%
Tubulin
  IC50: 0.87 µM

## COc1cc(Sc2c[nH]c3ccc(-c4ccsc4)cc23)cc(OC)c1OC
Tubulin (Homo sapiens) [1]
  inhibition: 72%
Tubulin
  IC50: 1.7 µM

## COc1cc(Sc2c[nH]c3c(-c4ccco4)cccc23)cc(OC)c1OC
Tubulin (Homo sapiens) [1]
  inhibition: 95%
Tubulin
  IC50: 0.64 µM

## COc1cc(C(=O)c2c[nH]c3cc(-c4cccs4)ccc23)cc(OC)c1OC
Tubulin (Homo sapiens) [1]
  inhibition: 96%
Tubulin
  IC50: 0.38 µM

## COc1cc(Sc2c[nH]c3cc(-c4ccoc4)ccc23)cc(OC)c1OC
Tubulin (Homo sapiens) [1]
  inhibition: 90%
Tubulin
  IC50: 2.3 µM

## COc1cc(C(=O)c2c[nH]c3cc(-c4ccsc4)ccc23)cc(OC)c1OC
Tubulin (Homo sapiens) [1]
  inhibition: 94%
Tubulin
  IC50: 0.6 µM

## COc1cc(Sc2c[nH]c3ccc(-c4ccoc4)cc23)cc(OC)c1OC
Tubulin (Homo sapiens) [1]
  inhibition: 63%
Tubulin
  IC50: 1.8 µM

## COc1cc(C(=O)c2c[nH]c3cc(-c4ccoc4)ccc23)cc(OC)c1OC
Tubulin (Homo sapiens) [1]
  inhibition: 96%
Tubulin
  IC50: 0.61 µM

## CC(=O)O[C@H]1C(=O)[C@@]2(C)[C@H]([C@H](OC(=O)c3ccccc3)[C@]3(O)C[C@H](OC(=O)[C@H](O)[C@@H](NC(=O)c4ccccc4)c4ccccc4)C(C)=C1C3(C)C)[C@]1(OC(C)=O)CO[C@@H]1C[C@@H]2O [PACLITAXEL]
NCI/ADR-RES
  IC50: 3.1 µM
OVCAR-8
  IC50: 0.004 µM
MCF7
  IC50: 0.0055 µM
HepG2
  IC50: 2.66 µM

## COc1cc(Sc2c[nH]c3cc(-c4ccsc4)ccc23)cc(OC)c1OC
Tubulin (Homo sapiens) [2]
  inhibition: Active
Tubulin (Homo sapiens) [1]
  inhibition: 97%
Tubulin (Homo sapiens) [3]
  inhibition: Active
Tubulin
  IC50: 0.58 µM

## COc1cc(C(=O)c2c[nH]c3c(-c4ccoc4)cccc23)cc(OC)c1OC
Tubulin (Homo sapiens) [1]
  inhibition: 29%
Tubulin
  IC50: 3 µM

## COc1cc(Sc2c[nH]c3c(-c4cccs4)cccc23)cc(OC)c1OC
Tubulin (Homo sapiens) [4]
  inhibition: Active
Tubulin (Homo sapiens) [1]
  inhibition: 89%
Tubulin
  IC50: 0.57 µM
Tubulin (Homo sapiens) [5]
  inhibition: Active

## COc1cc(Sc2c[nH]c3c(-c4ccsc4)cccc23)cc(OC)c1OC
Tubulin (Homo sapiens) [1]
  inhibition: 77%
Tubulin
  IC50: 1.3 µM

## COc1cc(C(=O)c2c[nH]c3cc(-c4ccco4)ccc23)cc(OC)c1OC
Tubulin (Homo sapiens) [1]
  inhibition: 96%
Tubulin
  IC50: 0.76 µM

## COc1cc(Sc2c(-c3cccs3)[nH]c3ccccc23)cc(OC)c1OC
Tubulin (Homo sapiens) [1]
  inhibition: 88%
Tubulin
  IC50: 0.74 µM

## COc1ccc(/C=C\c2cc(OC)c(OC)c(OC)c2)cc1O [COMBRETASTATIN A4]
NCI/ADR-RES
  IC50: 0.0035 µM
OVCAR-8
  IC50: 0.004 µM
MCF7
  IC50: 0.005 to 0.013 µM

## COc1cc(Sc2c[nH]c3ccc(-c4cccs4)cc23)cc(OC)c1OC
Tubulin (Homo sapiens) [1]
  inhibition: 76%
Tubulin
  IC50: 1.3 µM

## COc1cc(Sc2c[nH]c3cc(-c4ccco4)ccc23)cc(OC)c1OC
Tubulin (Homo sapiens) [1]
  inhibition: 97%
Tubulin
  IC50: 0.59 µM
